ADAM17 inh: inhibits human ADAM17; P78536; recombinant ADAM17, EDANS/DABCYL FRET peptide cleavage; inhibition, % at 6.95 µM; actives 0.83% (n = 370,000); AID 720648;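 active means inhibition above the mean of compounds lying between control limits plus 3 SD, set per campaign, cut at about 8.5% in these data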;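 further: 0% = DMSO-only wells as the low control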
Target sequence (P78536 215-824 limits assumed): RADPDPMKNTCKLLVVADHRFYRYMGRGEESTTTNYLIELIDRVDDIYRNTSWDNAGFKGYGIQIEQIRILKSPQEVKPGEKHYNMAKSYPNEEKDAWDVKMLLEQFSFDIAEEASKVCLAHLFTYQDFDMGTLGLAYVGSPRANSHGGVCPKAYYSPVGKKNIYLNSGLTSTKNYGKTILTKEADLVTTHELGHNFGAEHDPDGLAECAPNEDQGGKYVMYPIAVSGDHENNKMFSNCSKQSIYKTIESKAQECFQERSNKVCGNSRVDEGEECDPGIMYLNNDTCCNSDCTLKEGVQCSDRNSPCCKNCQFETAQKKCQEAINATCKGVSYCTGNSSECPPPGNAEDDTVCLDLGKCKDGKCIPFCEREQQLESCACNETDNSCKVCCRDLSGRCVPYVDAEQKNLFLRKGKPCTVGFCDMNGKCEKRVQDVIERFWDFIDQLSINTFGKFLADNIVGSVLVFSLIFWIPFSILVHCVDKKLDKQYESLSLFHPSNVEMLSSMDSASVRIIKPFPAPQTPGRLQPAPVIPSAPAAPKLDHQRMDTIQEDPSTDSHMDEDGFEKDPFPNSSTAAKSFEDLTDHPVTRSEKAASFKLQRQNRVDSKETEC
SKN-1 inh: C. elegans SKN-1 inhibition; inhibition, % at 21.8 µM; AID 624304; C. elegans VP596 Pgst-4::GFP/RFP ratio, acrylamide-induced, 24 h; actives 0.49% (n = 360,000);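 active means interference check ratio from 0.5 to 1.5 plus GFP to RFP signal ratio inhibition reaching or exceeding a fixed threshold, cut at about 30% in these data, passing the limit was not always enough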
MT1-MMP act inh: inhibitors of human MT1-MMP activation; GFP/RFP ratio change, % at 20 µM; actives 0.061% (n = 360,000); HT1080 RFP-PRO-GFP cells, GFP/RFP ratio fluorescence, overnight; percent of plate control window, DMSO zero;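 active means GFP/RFP ratio change of at least 30% with cell ATP level not reduced by more than half and red fluorescence within 50% of control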
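system = RFP-PRO-GFP reporter HT1080 cells | dosing = 20 µM single dose, 1% DMSO | timing = overnight cell settling, then overnight compound exposure, 37 °C, 5% CO2 | read-out basis = GFP/RFP fluorescence ratio | controls = DMSO and RFP-L50D-GFP cell wells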
MPTP block: inhibitors of mitochondrial permeability transition pore; isolated mouse mitochondria, Ca2+ swelling absorbance, 30 min; inhibition, % at 10 µM; actives 1.4% (n = 360,000); AID 602449;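 active means inhibition of 50% or more, scaled per plate between neutral and stimulator controls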;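 further: 0% = DMSO wells given calcium and 100% = 1 mM EGTA wells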
NR3A LBD binder: NR3A (human) ligand-binding domain modulation; AID 1259313; Tm shift relative to glycine control, % at 25 µM; actives 2.5% (n = 340,000); NR3A LBD differential scanning fluorimetry, Tm shift; 0% = protein alone, 100% = glycine-bound protein;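 active means melting temperature shift of at least 10% of the positive control shift, at one fixed dose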
ADAM10 inh: inhibits human ADAM10. AID 720582. O14672. inhibition, % at 7 µM. recombinant ADAM10, EDANS/DABCYL FRET peptide cleavage, 3 h. actives 0.62% (n = 370,000);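 active means inhibition above a per-campaign cutoff equal to the mean of compounds falling between control-based bounds plus 3 SD, cut at about 20% in these data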;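 further: 0% = DMSO wells while the 100% control is not disclosed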
MPTP counter: mitochondrial membrane potential, counter-screen; shares compounds with MPTP block; AID 624504; actives 78% (n = 5,000); isolated mitochondria, Rhodamine 123 fluorescence; inhibition, % at 10 µM; in the data active means inhibition above about 22%;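 further: 0% = DMSO vehicle and 100% = positive control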
MPTP swell DR: MPTP inhibition, dose response swelling confirmation; shares compounds with MPTP block; actives 58% (n = 780); IC50, µM; isolated mitochondria swelling, absorbance; in the data active means IC50 below about 20 µM
MPTP cs DR: MPTP inhibitor counter-screen activity, dose response | isolated mitochondria counterscreen, fluorescence read-out | actives 49% (n = 780) | IC50, µM | shares compounds with MPTP block; in the data active means IC50 below about 80 µM
* marks the source's active call; other numbers are inactive results. Sampled rows, rich in hits. Any-hit rate of the full collection: about 4.7%.

What do the screens show for `O=C(Nc1ccc(Cl)cc1)N[C@@H]1c2c(ccc3ccccc23)OC[C@@H]1CO`?
ADAM17 inh: -0.4; SKN-1 inh: 2.7; MT1-MMP act inh: 6.3; MPTP block: 93.3*; NR3A LBD binder: 25.7*; ADAM10 inh: 6.1; MPTP counter: 74.5*

How did COc1ccc(NC(=O)CN(C)C(=O)CN2C(=O)NC3(CCCCC3)C2=O)cc1 do in these assays?
ADAM17 inh: -6.1; SKN-1 inh: -2.0; MT1-MMP act inh: 0.9; MPTP block: 1.0; NR3A LBD binder: 1.4; ADAM10 inh: -11.2

Results for CCCc1cc(=O)oc2cc(C)cc(OC(=O)c3ccco3)c12 ?
ADAM17 inh: -2.7; SKN-1 inh: 6.4; MT1-MMP act inh: -7.6; MPTP block: 83.9*; NR3A LBD binder: 0.2; ADAM10 inh: -4.6; MPTP counter: 88.4*

How did COC(=O)c1cccc(NC(=O)NC(=O)c2ccccc2Cl)c1 do in these assays?
ADAM17 inh: -1.2; SKN-1 inh: -13.6; MT1-MMP act inh: 1.2; MPTP block: 1.1; NR3A LBD binder: -0.2; ADAM10 inh: -2.5

Results for CCCCc1ccc(NC(=S)NCCc2ccc(F)cc2)cc1 ?
ADAM17 inh: 7.3; SKN-1 inh: 7.6; MT1-MMP act inh: 3.6; MPTP block: 81.5*; NR3A LBD binder: 9.5; ADAM10 inh: 8.8; MPTP counter: 104.9*

How did CSc1cccc(NC(=O)Nc2ccc(Cl)cc2)c1 do in these assays?
ADAM17 inh: -1.5; SKN-1 inh: 5.8; MT1-MMP act inh: 0.6; MPTP block: 88.1*; NR3A LBD binder: 29.3*; ADAM10 inh: -2.6; MPTP counter: 103.8*

How did COc1ccccc1C(=O)NC(CCSC)C(=O)NCC(c1ccco1)N(C)C (configuration not stated) do in these assays?
ADAM17 inh: -9.4; SKN-1 inh: -6.6; MT1-MMP act inh: -39.8; MPTP block: 1.6; NR3A LBD binder: -1.9; ADAM10 inh: -17.2

How did O=C(O)/C=C/C(=O)c1ccc2c(c1)CCc1ccccc1-2 do in these assays?
ADAM17 inh: -35.8; SKN-1 inh: 12.2; MT1-MMP act inh: -1.4; MPTP block: -0.4; NR3A LBD binder: 1.4; ADAM10 inh: -109.8

What do the screens show for `N#Cc1ccsc1NC(=O)c1ccc(Cl)c([N+](=O)[O-])c1`?
ADAM17 inh: -1.9; SKN-1 inh: 20.3; MT1-MMP act inh: 2.5; MPTP block: 81.9*; NR3A LBD binder: 4.3; ADAM10 inh: 4.9; MPTP counter: 71.2*

Results for COc1ccccc1C1CC(=O)Nc2c1c(=O)n(C)c(=O)n2C (configuration not stated) ?
ADAM17 inh: 2.4; SKN-1 inh: -8.5; MT1-MMP act inh: 5.5; MPTP block: -0.2; NR3A LBD binder: 0.6; ADAM10 inh: 3.3

Results for Cc1ccc(-c2csc(Nc3ccc(S(N)(=O)=O)cc3)n2)o1 ?
ADAM17 inh: -1.7; SKN-1 inh: 4.2; MT1-MMP act inh: -5.9; MPTP block: 1.1; NR3A LBD binder: 5.2; ADAM10 inh: -0.5

How did O=C(O)c1cccnc1SCc1cn2cc(Cl)ccc2n1 do in these assays?
ADAM17 inh: -3.0; SKN-1 inh: 3.5; MT1-MMP act inh: -3.6; MPTP block: 0.1; NR3A LBD binder: -2.6; ADAM10 inh: 2.6

How did CCCOc1ccc(Br)cc1CSC(=N)N do in these assays?
ADAM17 inh: -0.4; SKN-1 inh: 13.4; MT1-MMP act inh: -0.6; MPTP block: 96.8*; NR3A LBD binder: -1.4; ADAM10 inh: -6.0; MPTP counter: 91.5*

Results for CCOc1ccccc1N=C1SC(CC(=O)Nc2ccc(OC)cc2OC)C(=O)N1CCC1=CCCCC1 (configuration not stated) ?
ADAM17 inh: 0.9; SKN-1 inh: 3.1; MT1-MMP act inh: -20.4; MPTP block: 1.6; NR3A LBD binder: 0.6; ADAM10 inh: -6.7

How did C=CCc1c(C)nc2cc(-c3ccc(C)cc3)[nH]n2c1=O do in these assays?
ADAM17 inh: -20.8; SKN-1 inh: 4.6; MT1-MMP act inh: -4.0; MPTP block: 1.3; NR3A LBD binder: 0.9; ADAM10 inh: -51.3

How did CN(C(=S)Nc1ccc(SC(F)F)cc1)c1ccc(O)cc1 do in these assays?
ADAM17 inh: -1.9; SKN-1 inh: -0.1; MT1-MMP act inh: 2.8; MPTP block: 97.1*; NR3A LBD binder: -1.4; ADAM10 inh: 3.7; MPTP counter: 81.5*

Results for CC(C)(C)c1ccc(Oc2ccc(NC(=O)c3cccs3)cn2)cc1 ?
ADAM17 inh: -2.8; SKN-1 inh: -4.4; MT1-MMP act inh: -2.7; MPTP block: 54.0*; NR3A LBD binder: 3.4; ADAM10 inh: 4.9; MPTP counter: 44.2*

How did CCOC(=O)N1CCC(NC(=O)C2CCC(CNS(=O)(=O)c3ccc(OC)cc3)CC2)CC1 (configuration not stated) do in these assays?
ADAM17 inh: -1.8; SKN-1 inh: -15.3; MT1-MMP act inh: 2.8; MPTP block: -1.3; NR3A LBD binder: 0.4; ADAM10 inh: 0.9

How did COc1cc(/C=C2\C(=O)N(c3ccccc3)N=C2C)ccc1Oc1ccc([N+](=O)[O-])cc1[N+](=O)[O-] do in these assays?
ADAM17 inh: 5.0; SKN-1 inh: -6.4; MT1-MMP act inh: 0.0; MPTP block: 88.4*; NR3A LBD binder: -3.5; ADAM10 inh: 4.8; MPTP counter: 61.4*

What do the screens show for `CCOC(=O)c1c(NC(=O)CSc2nnc(-c3ccccc3C)n2C)sc(C(C)=O)c1C`?
ADAM17 inh: 1.9; SKN-1 inh: 8.9; MT1-MMP act inh: -13.2; MPTP block: 83.5*; NR3A LBD binder: -0.7; ADAM10 inh: 1.6; MPTP counter: 67.2*

Results for Cc1cccc(Nc2c([N+](=O)[O-])c(=O)oc3ccccc23)c1 ?
ADAM17 inh: 1.5; SKN-1 inh: 1.6; MT1-MMP act inh: -3.6; MPTP block: 6.5; NR3A LBD binder: 1.5; ADAM10 inh: 6.4

Results for COc1cc(Cl)c(C)cc1NC(=S)NN ?
ADAM17 inh: -0.1; SKN-1 inh: 3.2; MT1-MMP act inh: 0.7; MPTP block: -3.8; NR3A LBD binder: -1.7; ADAM10 inh: 0.5
